{
  "source": "ChEMBL document CHEMBL1154427",
  "about": "“Impact of dual infections on chemotherapeutic efficacy in BALB/c mice infected with major genotypes of Trypanosoma cruzi” (2007)",
  "type_in_all_cases": "functional",
  "key": {"[1]": {"system": "Trypanosoma cruzi", "assay": "Antimicrobial activity against Trypanosoma cruzi infected in BALB/c mouse assessed as parasitemia remaining in fresh blood", "outline": "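Tail-vein blood examined daily by light microscopy for living trypomastigotes up to day 60 after infection.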"}, "[2]": {"system": "Trypanosoma cruzi", "assay": "Antimicrobial activity against Trypanosoma cruzi infected in BALB/c mouse assessed as parasitemia remaining in hemoculture", "outline": "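Orbital sinus blood taken 30 days after treatment was inoculated into 3 ml LIT medium and kept at 28°C. Tubes were checked for parasites at days 30, 60, 90 and 120 of culture.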"}, "[3]": {"system": "Trypanosoma cruzi", "assay": "Antimicrobial activity against Trypanosoma cruzi genotype 19 and genotype 39 dually infected in BALB/c mouse assessed as cure rate", "outline": "(§1)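 Mice counted cured when fresh blood examination, hemoculture, blood PCR, ELISA and FC-ALTA were all negative. Mice negative by parasitology and FC-ALTA but positive by ELISA were counted as dissociated and also cured. Observed cure rate per group = cured animals / total infected treated animals × 100. Each genotype combination was run in replicate batches.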"}, "[4]": {"system": "Trypanosoma cruzi", "assay": "Antimicrobial activity against Trypanosoma cruzi infected in BALB/c mouse assessed as parasitemia remaining by PCR method", "outline": "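Orbital sinus blood taken 30 days after treatment into 6 M guanidine–0.2 M EDTA (pH 8.0), 1:2, and kept at room temperature. PCR used primers S35/S36 with 3.5 mM MgCl2: 5 min at 94°C, then 35 cycles of 95°C/65°C/72°C for 1 min each, then 10 min final extension. Products were resolved on 6% polyacrylamide with silver staining.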"}, "[5]": {"system": "Trypanosoma cruzi", "assay": "Antimicrobial activity against Trypanosoma cruzi infected in BALB/c mouse assessed as parasitemia remaining by ELISA", "outline": "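Conventional ELISA on sera taken 2 and 3 months after treatment and stored at –20°C. Sera were tested at 1:80 in PBS against an alkaline-extract antigen of Y strain parasites grown to exponential phase in LIT medium. Bound antibody was detected with peroxidase anti-mouse IgG and read at 490 nm. Per-plate cutoff = mean of 10 negative sera + 2 SD.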"}, "[6]": {"system": "Trypanosoma cruzi", "assay": "Antimicrobial activity against Trypanosoma cruzi genotype 19 and genotype 32 dually infected in BALB/c mouse assessed as cure rate", "outline": "as §1"}, "[7]": {"system": "Trypanosoma cruzi", "assay": "Antimicrobial activity against Trypanosoma cruzi infected in BALB/c mouse assessed as parasitemia remaining by FC-ALTA", "outline": "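Flow cytometric detection of antibodies to live trypomastigotes, microplate format, on sera taken 3 months after treatment and diluted 1:1,500. IgG was detected with FITC-labelled goat anti-mouse IgG. Read-out was percentage of positive fluorescent parasites, relative to a conjugate-only control; >20% was scored positive. Positive and negative controls ran in each batch.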"}, "[8]": {"system": "Trypanosoma cruzi", "assay": "Antimicrobial activity against Trypanosoma cruzi 1 infected in BALB/c mouse assessed as cure rate", "outline": "as §1"}, "[9]": {"system": "Trypanosoma cruzi", "assay": "Antimicrobial activity against Trypanosoma cruzi infected in BALB/c mouse assessed as cure rate", "outline": "as §1"}, "[10]": {"system": "Trypanosoma cruzi", "assay": "Antimicrobial activity against Trypanosoma cruzi 2 infected in BALB/c mouse assessed as cure rate", "outline": "as §1"}, "[11]": {"system": "Trypanosoma cruzi", "assay": "Antimicrobial activity against Trypanosoma cruzi and Trypanosoma cruzi 2 dually infected in BALB/c mouse assessed as cure rate", "outline": "as §1"}, "[12]": {"system": "Trypanosoma cruzi", "assay": "Antimicrobial activity against Trypanosoma cruzi 1 and Trypanosoma cruzi 2 dually infected in BALB/c mouse assessed as cure rate", "outline": "as §1"}, "[13]": {"system": "Trypanosoma cruzi", "assay": "Antimicrobial activity against Trypanosoma cruzi 1 and Trypanosoma cruzi dually infected in BALB/c mouse assessed as cure rate", "outline": "as §1"}, "[14]": {"system": "Trypanosoma cruzi", "assay": "Antimicrobial activity against Trypanosoma cruzi 1 dually infected in BALB/c mouse assessed as cure rate", "outline": "as §1"}, "[15]": {"system": "Trypanosoma cruzi", "assay": "Antimicrobial activity against Trypanosoma cruzi genotype 20 infected in BALB/c mouse assessed as cure rate", "outline": "as §1"}, "[16]": {"system": "Trypanosoma cruzi", "assay": "Antimicrobial activity against Trypanosoma cruzi genotype 19 infected in BALB/c mouse assessed as cure rate", "outline": "as §1"}, "[17]": {"system": "Trypanosoma cruzi", "assay": "Antimicrobial activity against Trypanosoma cruzi genotype 32 infected in BALB/c mouse assessed as cure rate", "outline": "as §1"}, "[18]": {"system": "Trypanosoma cruzi", "assay": "Antimicrobial activity against Trypanosoma cruzi genotype 39 infected in BALB/c mouse assessed as cure rate", "outline": "as §1"}, "[19]": {"system": "Trypanosoma cruzi", "assay": "Antimicrobial activity against Trypanosoma cruzi genotype 20 and genotype 19 dually infected in BALB/c mouse assessed as cure rate", "outline": "as §1"}, "[20]": {"system": "Trypanosoma cruzi", "assay": "Antimicrobial activity against Trypanosoma cruzi genotype 39 and genotype 32 dually infected in BALB/c mouse assessed as cure rate", "outline": "as §1"}, "[21]": {"system": "Trypanosoma cruzi", "assay": "Antimicrobial activity against Trypanosoma cruzi OPS21 cl11 and Trypanosoma cruzi MAS cl11 dually infected in BALB/c mouse assessed as cure rate", "outline": "as §1"}, "[22]": {"system": "Trypanosoma cruzi", "assay": "Antimicrobial activity against Trypanosoma cruzi Bug2148 cl1 and Trypanosoma cruzi MAS cl11 dually infected in BALB/c mouse assessed as cure rate", "outline": "as §1"}},
  "data": [
    {"smiles": "O=C(Cn1ccnc1[N+](=O)[O-])NCc1ccccc1", "note": "[BENZNIDAZOLE]", "values": [
      {"measurement": "Activity", "setting": "[1]", "result": 19.8, "unit": "%"},
      {"measurement": "Activity", "setting": "[2]", "result": 79.3, "unit": "%"},
      {"measurement": "Activity", "setting": "[3]", "result": 25.9, "unit": "%"},
      {"measurement": "Activity", "setting": "[4]", "result": 93, "unit": "%"},
      {"measurement": "Activity", "setting": "[5]", "result": 96.4, "unit": "%"},
      {"measurement": "Activity", "setting": "[6]", "result": 22.7, "unit": "%"},
      {"measurement": "Activity", "setting": "[7]", "result": 99, "unit": "%"},
      {"measurement": "Activity", "setting": "[8]", "result": 35.4, "unit": "%"},
      {"measurement": "Activity", "setting": "[9]", "result": 54.4, "unit": "%"},
      {"measurement": "Activity", "setting": "[10]", "result": 70, "unit": "%"},
      {"measurement": "Activity", "setting": "[11]", "result": 59.1, "unit": "%"},
      {"measurement": "Activity", "setting": "[12]", "result": 17.4, "unit": "%"},
      {"measurement": "Activity", "setting": "[13]", "result": 24, "unit": "%"},
      {"measurement": "Activity", "setting": "[14]", "result": "<33", "unit": "%"},
      {"measurement": "Activity", "setting": "[15]", "result": 0, "unit": "%"},
      {"measurement": "Activity", "setting": "[16]", "result": 70, "unit": "%"},
      {"measurement": "Activity", "setting": "[17]", "result": 70, "unit": "%"},
      {"measurement": "Activity", "setting": "[18]", "result": 50, "unit": "%"},
      {"measurement": "Activity", "setting": "[19]", "result": 0, "unit": "%"},
      {"measurement": "Activity", "setting": "[20]", "result": 59.1, "unit": "%"},
      {"measurement": "Activity", "setting": "[21]", "result": 14.3, "unit": "%"},
      {"measurement": "Activity", "setting": "[22]", "result": 83.3, "unit": "%"}
    ]}
  ]
}
